In the RNAGym collection of RNA variant scans (doi:10.1126/science.aae0568) one finds yeast fitness data, which are given here for 38 variants.

B1: tRNA (parent)
chain: GUUCCGUUGGCGUAAUGGUAACGCGUCUCCCUCCUAAGGAGAAGACUGCGGGUUCGAGUCCCGUACGGAACG

Fewer inactive variants are shown than the library holds. Bounds are passed on as bounds.

Variants of B1 are the subject of this data set. The data set is described as follows: yeast fitness relative to wild type (ratio to wild type); higher = fitter; tRNA-Arg(CCU), competitive growth, 37 C, YPD. The method, boiled down: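 Gene amplicons from the start population and from each of six end populations were read by 100-nucleotide paired-end sequencing. Those end populations came from pooled Saccharomyces cerevisiae strains carrying tRNA-Arg(CCU) gene variants at the native locus, competed in YPD at 37°C for 24 hours. Fitness relative to wild type was worked out from changes in genotype frequencies. Genotypes needed ≥ 100 starting reads, and estimates < 0.5 were set to 0.5.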
Take GUUCAGUUGGUGUAAUGGUAACGCGUCUCCCUCCUAAGGAGAAGACUGUGGGUUCGAGUCCCGUACGGAACG [C5A C11U C49U]: the yeast fitness is at most 0.5.

With GUUCAGUUGGCGUAAUGGUAAAGCGUCUCCCUCCUAAGGAGAAGACUGCGGGUUCAAGUCCCGUACGGAACG [C5A C22A G56A], the yeast fitness is 0.525.

GUUCAGUUGGCGUAAUGGUAACGCGUGUCCCUCCUAAGGAGAAGACUGCGGGUUCGAGUCCCGUACGGAACG [C5A C27G]: the yeast fitness came to 0.709.

GUUCAGUUGGGGUAAUGGUAACGCAUCUCCCUCCUAAGGAGAAGACUGCGGGUUCGAGUCACGUACGGAACG [C5A C11G G25A C61A]: the yeast fitness is at most 0.5.

GUUCAGUUGGCGUAAUGGUAAAGCGUCUCCCUCCUAAGGGGAAGACUGCGGGUUCGAGUACCGUACGGAACG [C5A C22A A40G C60A]: the yeast fitness was at most 0.5.

As to GUUCAGUUGGCGUAAUGGUAAGGCGUCUCCCUCCUAAGGAGAAGACUGCGGGUUCGAGUCCCGUACGGAACG [C5A C22G], the yeast fitness is 0.862.

For GUUCAGUUGGCGUAAUGGUAAUGCGUCUCCCUCCUAAGGAGAAGACUGCGGGUUCGAGUCCCGUACGGAACG [C5A C22U], the yeast fitness amounted to 0.79.

For GUUCAGUUGGCGUAAUGGUAACGCGUUUCCCUCCUAUGGAGAAGACUGCGGGUUCGAGUCCCGUACGGAACG [C5A C27U A37U], the yeast fitness is at most 0.5.

As to GUUCAGUUGGCGUAAUGGUAACGCGUCUUCCUCCUAAGGAGAAGACUGCGGGUUCGAGUCCCGUAUGGAACG [C5A C29U C66U], the yeast fitness was determined as 0.581.

Take GUUCAGUUGGCGUAAUGGUAACGCGUUUCCCUCCUAAGCAGAAGACUGCGGGUUCGAGUCCCGUACGGAACG [C5A C27U G39C]: the yeast fitness is at most 0.5.

For GUUCAGUUGGGGUAAUGGUAACGCGUCUCCCUCCUAAGGAGAAGACUGCGAGUUCGAGUCCUGUACGGAACG [C5A C11G G51A C62U], the yeast fitness was at most 0.5.

With GUUCAGUUGGUGGAAUGGUAACGCGUCUGCCUACUAAGGAGAAGACUGCGGGUUCGAGACCCGUACGGAACG [C5A C11U U13G C29G C33A U59A], the yeast fitness is at most 0.5.

For the variant GUUCAGUUGGCGUAAUGGUAAUGCGUCUCUCUCCUAAGGAGAAGACUGCGGGUUCGAGUCCCGUACGUAACG [C5A C22U C30U G68U], the yeast fitness is at most 0.5.

GUUCAGUUGGCGUAAUGGUAAGGCGUCUACCUCCUAAGGAGAUGACUGCGGGUUCGAGUCCCGUACGAAACG [C5A C22G C29A A43U G68A]: the yeast fitness was at most 0.5.

For GUUCAGUUGGGGUAAUGGUAACGCGUCUCCCUCCUAAGGACAAGACUGCGGGUUCGGGUCCCGUACGGAACG [C5A C11G G41C A57G], the yeast fitness was 0.554.

As to GUUCAGUUGGGGUAAUGGUAACGAGUCUCCCUCCUAAGGAGAAGACUGCGGGUUUGAGUCCCCUACGGAACG [C5A C11G C24A C55U G63C], the yeast fitness is at most 0.5.

Regarding GUUCAGUUGGAGUAAUCGUAACGCGUCUCCCUCCUAAGGAGAGGACUGCGGGUUCGAGUCCCGUACGGAACG [C5A C11A G17C A43G], the yeast fitness was at most 0.5.

On to GUUCAGUUGGCGUAAUGGUAACGCGUCUUCCUCCUAAGGAGAAGACUGCGGGUUCGAGUCCCGUACGGUACG [C5A C29U A69U], for which the yeast fitness was 0.632.

For GUUCAGUUGGCGUAAUGGUAACGUCUCUCGCUCCUAAGGAGAAGACUGCCGGUUCAAGUCCCGUAUGGAACG [C5A C24U G25C C30G G50C G56A C66U], the yeast fitness is at most 0.5.

With GUUCAGUUGGCGUAAUGGUAACGCGUUUCCCUCCUAAGGAGAAGACUGCGGGUUCGAGUCCCGUACGGUACG [C5A C27U A69U], the yeast fitness is 0.711.

As to GUUCAGUUGGGGUAAUGGUAACGCGUCUCCCUCCUAAGGAGAAGACUGCGGGUUUGAGUCACGUACGGAACG [C5A C11G C55U C61A], the yeast fitness was at most 0.5.

For GUUCAGUUGGCGUAAUGGUAACGCGUAGCCCUCCUAAGGAGAAGACUGCGGGUUUGAGUCCCGUACGGAACG [C5A C27A U28G C55U], the yeast fitness was at most 0.5.

Turning to GUUCAGUUGGCGUAAUGGUAAGGCGUCUCCCUCCUAAGGAGAAGACUGCGGGUUCGAGUCCCGUCCGGAACG [C5A C22G A65C], the yeast fitness worked out at 0.582.

For the variant GUUCAGUUGGCGUAAUGGUAACGCGUUUCCCUCCUAAGCAGAAGACUGUGGGUUCGACUCCUGUACGGAACG [C5A C27U G39C C49U G58C C62U], the yeast fitness was at most 0.5.

For GUUCAGUUGGCGUAAUGGUAAAGCGUCUCCCUCCUAAGGAGAAGACUGCCGGUUCGAGUCCCGUACGGAACG [C5A C22A G50C], the yeast fitness worked out at 0.738.

In the case of GUUCAGUUGGCGUAAUGGUAACGCGUCUAGCUCCUAAGGAGAAGACUGCGGGUUUGAGUCGCGUCCGGAACG [C5A C29A C30G C55U C61G A65C], the yeast fitness was 0.554.

Turning to GUUCAGUUGGGGUAAUGGUAACGCGUCUCCCUCCUAAGGAGAAGACUGCGGGUUCGAGUCGCGUACGGAACG [C5A C11G C61G], the yeast fitness turned out to be 0.502.

In the case of GUUCAGUUGGCGUAAUGGUAACGCGUCUCACUCCUAAGGAGAAGACUGCGGGUUCGAGUCCCGUACGGAUCG [C5A C30A A70U], the yeast fitness worked out at 0.742.

For the variant GUUCAGUUGGCGUAAUGGUAACGGGACUGCCACCUAAGGAGAAGACUGCGGGUUCGAGUCCCGUACGGAACG [C5A C24G U26A C29G U32A], the yeast fitness was 0.531.

Take GUUCAGUUGGCGUAAUGGUAACGCGUGUCCCUACUAAGGUGAAGACUCCGGGUACGAGUCCCGUACGGAACG [C5A C27G C33A A40U G48C U54A]: the yeast fitness was 0.506.

For GUUCAGUUGGGGUAAUGGUAACGCGUCACCCUCCUAAGGUGAAGACUGCGGGUUAGAGUCCCGUACGGAACG [C5A C11G U28A A40U C55A], the yeast fitness was at most 0.5.

Turning to GUUCAGUUGGGGUAAUGGUAACGCGUCUCCCUCCUAAGGACAAGACUCCGGGUUCGAGUCCCGUACGGAACG [C5A C11G G41C G48C], the yeast fitness is at most 0.5.

Turning to GUUCAGUUGGCGUAAUGGUAAUGCGUCUCCCUCCUAAGAAGAAGACCGCGGGUUCGAGUCUCGUACGGAACG [C5A C22U G39A U47C C61U], the yeast fitness is at most 0.5.

With GUUCAGUUGGCGUAAUGGUAACGGGUCUCCCUCCUAAGGAGAAGACUGUGGGUUCGAGUCCCGUACGGAACG [C5A C24G C49U], the yeast fitness was at most 0.5.

Turning to GUUCAGUUGGCGUAAUGGUAACGCGUCUGCCUCCUAAGGAGAAGACUGCGGGUUCGAGUCCCGUACCGAACG [C5A C29G G67C], the yeast fitness worked out at 0.588.

With GUUCAGUUGGCGUAAUGGUAACGCGUUUCCCUCCUUAGGAGAAGACUGCGGGUUCGAGUCCCGUACGGAACG [C5A C27U A36U], the yeast fitness is at most 0.5.

Take GUUCAGUUGGCGUAAUGGUAACGCGUCUGCCUCCUAGGGAAAUGACUGCGGGUUCGAGUCCCGUACGGAACG [C5A C29G A37G G41A A43U]: the yeast fitness was at most 0.5.

Consider GUUCAGUUGGCGUAAUGGUAAGGCAUCUCCCUCCUAAGGAGAAGACUGCGGGUUCGAGUCCCGUACGGAACG [C5A C22G G25A], for which the yeast fitness was at most 0.5.
